Reference: ChEMBL document CHEMBL1154253, “Synthesis and serotonin transporter activity of sulphur-substituted alpha-alkyl phenethylamines as a new class of anticancer agents” (Eur J Med Chem, 2009)
In brackets after ≈: the same amount, converted by molar mass. Activity calls are given as the source filed them. No cut-off for these calls is given here.

Columns and labels:
[1] = test system: SH-SY5Y; assay: Cytotoxicity against human SH-SY5Y cells after 48 hrs by neutral red assay; type: functional, cell-based
[2] = test system: HEK293; assay: Cytotoxicity against human HEK293 cells after 48 hrs by neutral red assay; type: cell-based; conditions: HEK293, 48 h
Summary of the method: (§1)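 Neutral Red uptake: 5 × 10⁴ cells/well grown 24–36 h to sub-confluence, then treated 48 h. Cells incubated 3 ± 1 h with NR dye, washed and solubilised in 50% ethanol–1% acetic acid, and absorbance read at 540 nm (690 nm background). Viability given as % of vehicle-treated cells. pEC50 obtained by sigmoidal regression (Hill slope 1) using 4 concentrations in triplicate on two independent days. SERT-line values compared with parental HEK293 by two-way ANOVA with Bonferroni test. Sodium azide 30 mM and Triton-X 2% as positive controls.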

[3] = molecular target: Sodium-dependent serotonin transporter (Rattus norvegicus) (UniProt P31652); assay: Inhibition of [3H]5-HT reuptake at rat SERT expressed in HEK293 cells at 100 uM after 2 mins by liquid scintillation counting; type: cell-based
[4] = test system: PBMC; assay: Cytotoxicity against human PBMC at 10 uM after 24 hrs by alamar blue assay; type: cell-based
Summary of the method: (§2)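 PBMCs from a healthy donor, separated on Ficoll and resuspended in IMDM with FCS and penicillin/streptomycin. Seeded at 1–5 × 10⁴ cells/200 µl and treated 24 h. Alamar Blue added, fluorescence read at ex 544/em 590 nm, background subtracted, untreated cells = 100% viability. Mean + S.E.M.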

[5] = test system: PBMC; assay: Cytotoxicity against human PBMC at 50 uM after 24 hrs by alamar blue assay; type: cell-based; summary of the method: as §2
[6] = Induction of apoptosis in human MUTU-I cells at 50 uM after 24 hrs by annexin V-propidium iodide staining-based FACS analysis; type: functional
[7] = test system: HL-60; assay: Induction of apoptosis in human HL60 cells after 24 hrs by annexin V-propidium iodide staining-based FACS analysis; type: functional, cell-based; conditions: HL-60, 24 h
[8] = molecular target: T1, Sodium-dependent serotonin transporter (Rattus norvegicus, UniProt P31652); assay: Inhibition of [3H]5-HT reuptake at rat SERT expressed in HEK293 cells after 2 mins by liquid scintillation counting; type: cell-based
[9] = test system: DG-75; assay: Induction of apoptosis in human DG75 cells after 72 hrs by annexin V-propidium iodide staining-based FACS analysis; type: functional, cell-based; conditions: DG-75, 72 h
[10] = Induction of apoptosis in human MUTU-I cells after 24 hrs by annexin V-propidium iodide staining-based FACS analysis; type: functional, cell-based
[11] = test system: HL-60; assay: Induction of apoptosis in human HL60 cells at 50 uM after 24 hrs by annexin V-propidium iodide staining-based FACS analysis; type: functional
[12] = test system: DG-75; assay: Induction of apoptosis in human DG75 cells at 50 uM after 72 hrs by annexin V-propidium iodide staining-based FACS analysis; type: functional
[13] = molecular target: Sodium-dependent serotonin transporter (Rattus norvegicus) (UniProt P31652); assay: Inhibition of [3H]5-HT reuptake at rat SERT expressed in HEK293 cells assessed as serotonin reuptake at 10 uM after 2 mins by liquid scintillation counting; type: cell-based; parameters: scale not given: the % may be the effect or the level left
Summary of the method: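 HEK293 TREx cells stably carrying rat SERT-FLAG were plated on poly-L-lysine, and expression was induced with tetracycline for 24 h. Cells were washed in TB buffer (10 mM HEPES, 150 mM NaCl, 2 mM KCl, 1 mM CaCl₂, 1 mM MgCl₂) and preincubated with compound for 5 min at 37 °C. [³H]5-HT (~1 Ci/mmol) uptake then ran 2 min at room temperature. Uptake was stopped with cold paroxetine-containing buffer, and cells were lysed in 2% SDS and counted by scintillation. Paroxetine-defined non-specific uptake was subtracted, and untreated cells were set as 100% reuptake.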

[14] = molecular target: Sodium-dependent dopamine transporter (Homo sapiens, UniProt Q01959); assay: Inhibition of human dopamine transporter
[15] = molecular target: Sodium-dependent noradrenaline transporter (Homo sapiens, UniProt P23975); assay: Inhibition of human noradrenaline transporter
[16] = test system: HEK293; assay: Cytotoxicity against human HEK293 cells at 1 uM after 48 hrs by neutral red assay; type: cell-based; conditions: hek293, 48 h; summary of the method: as §1
[17] = molecular target: T2, Sodium-dependent serotonin transporter (Homo sapiens, UniProt P31645); assay: Induction of human SERT-dependent cytotoxicity in SERT expressing HEK293 cells at 1 uM after 48 hrs by neutral red assay; type: cell-based; summary of the method: as §1
Target sequence in this assay (P31645 whole entry, looked up): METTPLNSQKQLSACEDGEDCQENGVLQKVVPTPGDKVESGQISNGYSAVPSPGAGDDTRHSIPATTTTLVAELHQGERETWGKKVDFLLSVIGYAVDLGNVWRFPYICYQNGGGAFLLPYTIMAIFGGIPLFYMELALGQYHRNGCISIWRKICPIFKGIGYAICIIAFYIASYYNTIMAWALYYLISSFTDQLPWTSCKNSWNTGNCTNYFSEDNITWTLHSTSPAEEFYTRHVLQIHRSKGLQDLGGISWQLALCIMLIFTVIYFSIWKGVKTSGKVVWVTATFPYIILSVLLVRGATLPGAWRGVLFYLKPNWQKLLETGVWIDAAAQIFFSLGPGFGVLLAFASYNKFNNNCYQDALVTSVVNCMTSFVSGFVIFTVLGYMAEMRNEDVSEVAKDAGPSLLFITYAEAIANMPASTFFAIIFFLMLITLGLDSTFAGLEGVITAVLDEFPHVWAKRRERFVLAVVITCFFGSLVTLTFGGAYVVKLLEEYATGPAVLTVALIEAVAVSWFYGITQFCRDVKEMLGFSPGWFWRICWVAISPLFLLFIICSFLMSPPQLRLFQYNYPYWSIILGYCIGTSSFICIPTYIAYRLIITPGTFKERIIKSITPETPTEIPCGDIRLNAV

[18] = molecular target: T2, Sodium-dependent serotonin transporter; assay: Inhibition of [3H]5-HT uptake at human SERT expressed in HEK293 cells after 10 mins by scintillation counting; type: cell-based
Target sequence in this assay (P31645 whole entry): as the sequence (P31645 whole entry, looked up) above

[19] = molecular target: T2, Sodium-dependent serotonin transporter; assay: Inhibition of [3H]5-HT uptake at SERT
Target sequence in this assay (P31645 whole entry): as the sequence (P31645 whole entry, looked up) above

[20] = species: Rattus norvegicus; assay: Selectivity ratio of IC50 for NET in rat brain synaptosome to IC50 for SERT in rat brain synaptosome; type: tissue-based
[21] = species: Rattus norvegicus; assay: Selectivity ratio of IC50 for DAT in rat brain synaptosome to IC50 for SERT in rat brain synaptosome; type: tissue-based
[22] = molecular target: Sodium-dependent serotonin transporter (Rattus norvegicus) (UniProt P31652); assay: Inhibition of [3H]5-HT reuptake at rat SERT expressed in HEK293 cells assessed as serotonin reuptake at […] after 2 mins by liquid scintillation counting; type: cell-based; parameters: scale not given: the % may be the effect or the level left
[23] = molecular target: Sodium-dependent serotonin transporter (Rattus norvegicus) (UniProt P31652); assay: Inhibition of [3H]5-HT reuptake at rat SERT expressed in HEK293 cells assessed as serotonin reuptake at 100 uM after 2 mins by liquid scintillation counting; type: cell-based; parameters: scale not given: the % may be the effect or the level left
[24] = molecular target: Sodium-dependent serotonin transporter (Rattus norvegicus) (UniProt P31652); assay: Inhibition of [3H]5-HT reuptake at rat SERT expressed in HEK293 cells at 1 uM after 2 mins by liquid scintillation counting; type: cell-based
[25] = test system: HL-60; assay: Antiproliferative activity against human HL60 cells after 24 hrs by alamar blue assay; type: functional, cell-based; conditions: HL-60, 24 h
[26] = test system: DG-75; assay: Antiproliferative activity against human DG75 cells after 24 to 72 hrs by alamar blue assay; type: functional, cell-based
Summary of the method: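 Cells seeded at 1–5 × 10⁴ per well and exposed to compound for the stated time. Alamar Blue was then added, followed by 4–6 h incubation at 37 °C in the dark. Fluorescence was read at excitation 544 nm and emission 590 nm. Medium-plus-dye background was subtracted, and untreated cells were set as 100% viability. Readings were in triplicate on two independent days.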

[27] = Antiproliferative activity against human MUTU-I cells after 24 hrs by alamar blue assay
[28] = molecular target: T1, Sodium-dependent serotonin transporter; assay: Inhibition of [3H]5-HT uptake at SERT in rat brain synaptosome; type: tissue-based
[29] = test system: DG-75; assay: Antiproliferative activity against human DG75 cells at 50 uM after 72 hrs by alamar blue assay; type: functional
Summary of the method: (§3)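 Alamar Blue viability: 1–5 × 10⁴ cells/well seeded, drug-treated for the stated time, then 10 µl Alamar Blue added and incubated 4–6 h at 37 °C in the dark. Fluorescence read at ex 544/em 590 nm, medium-only background subtracted, untreated cells = 100% viability. Taxol 10 µM as positive control. Mean ± S.E.M. of six points (triplicate on two independent days).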

[30] = Antiproliferative activity against human MUTU-I cells at 50 uM after 24 hrs by alamar blue assay; type: functional; summary of the method: as §3
[31] = Antiproliferative activity against human MUTU-I cells assessed as cell viability at 50 uM after 24 hrs by alamar blue assay; type: functional; conditions: read-out: Activity; summary of the method: as §3
[32] = test system: HL-60; assay: Induction of apoptosis in human HL60 cells at 10 to 50 uM after 24 hrs by annexin V-propidium iodide staining-based FACS analysis; type: functional
[33] = test system: MCF7; assay: Antiproliferative activity against human MCF7 cells assessed as cell viability at 50 uM after 24 hrs by alamar blue assay; type: functional; conditions: MCF7, 24 h, read-out: Activity; summary of the method: as §3
[34] = Induction of apoptosis in human MUTU-I cells at 10 to 50 uM after 24 hrs by annexin V-propidium iodide staining-based FACS analysis; type: functional
[35] = Antiproliferative activity against […] cells at 50 uM after 24 hrs by alamar blue assay; type: functional, 4T1; summary of the method: as §3
[36] = Cytotoxicity against human PBMC assessed as cell viability at 50 uM after 24 hrs by alamar blue assay; type: cell-based; conditions: read-out: Activity; summary of the method: as §2
[37] = test system: MCF7; assay: Antiproliferative activity against human MCF7 cells at 50 uM after 24 hrs by alamar blue assay; type: functional; summary of the method: as §3
[38] = test system: DG-75; assay: Induction of apoptosis in human DG75 cells at 10 to 50 uM after 72 hrs by annexin V-propidium iodide staining-based FACS analysis; type: functional
[39] = test system: MDA-MB-231; assay: Antiproliferative activity against human MDA-MB-231 cells at 50 uM after 24 hrs by alamar blue assay; type: functional; summary of the method: as §3
[40] = test system: DG-75; assay: Antiproliferative activity against human DG75 cells assessed as cell viability at 50 uM after 72 hrs by alamar blue assay; type: functional; conditions: DG-75, 72 h, read-out: Activity; summary of the method: as §3

Chain of Sodium-dependent dopamine transporter (Q01959 whole entry): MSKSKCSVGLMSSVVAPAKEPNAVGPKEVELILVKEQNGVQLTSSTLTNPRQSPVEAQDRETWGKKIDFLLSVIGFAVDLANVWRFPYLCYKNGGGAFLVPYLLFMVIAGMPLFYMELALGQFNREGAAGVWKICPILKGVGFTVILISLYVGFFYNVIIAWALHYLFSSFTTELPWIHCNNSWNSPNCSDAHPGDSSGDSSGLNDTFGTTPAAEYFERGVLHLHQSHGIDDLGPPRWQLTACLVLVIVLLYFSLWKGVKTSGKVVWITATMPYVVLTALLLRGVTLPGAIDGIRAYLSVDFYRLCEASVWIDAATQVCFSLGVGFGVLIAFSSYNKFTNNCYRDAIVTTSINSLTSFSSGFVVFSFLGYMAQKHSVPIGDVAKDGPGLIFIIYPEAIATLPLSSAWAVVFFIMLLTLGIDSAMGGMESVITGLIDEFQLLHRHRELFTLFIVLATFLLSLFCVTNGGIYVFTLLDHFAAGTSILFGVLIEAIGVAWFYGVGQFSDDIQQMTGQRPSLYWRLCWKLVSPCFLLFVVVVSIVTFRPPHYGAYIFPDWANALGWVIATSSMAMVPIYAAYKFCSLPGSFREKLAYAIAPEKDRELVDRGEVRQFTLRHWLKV
Chain of Sodium-dependent noradrenaline transporter (P23975 whole entry): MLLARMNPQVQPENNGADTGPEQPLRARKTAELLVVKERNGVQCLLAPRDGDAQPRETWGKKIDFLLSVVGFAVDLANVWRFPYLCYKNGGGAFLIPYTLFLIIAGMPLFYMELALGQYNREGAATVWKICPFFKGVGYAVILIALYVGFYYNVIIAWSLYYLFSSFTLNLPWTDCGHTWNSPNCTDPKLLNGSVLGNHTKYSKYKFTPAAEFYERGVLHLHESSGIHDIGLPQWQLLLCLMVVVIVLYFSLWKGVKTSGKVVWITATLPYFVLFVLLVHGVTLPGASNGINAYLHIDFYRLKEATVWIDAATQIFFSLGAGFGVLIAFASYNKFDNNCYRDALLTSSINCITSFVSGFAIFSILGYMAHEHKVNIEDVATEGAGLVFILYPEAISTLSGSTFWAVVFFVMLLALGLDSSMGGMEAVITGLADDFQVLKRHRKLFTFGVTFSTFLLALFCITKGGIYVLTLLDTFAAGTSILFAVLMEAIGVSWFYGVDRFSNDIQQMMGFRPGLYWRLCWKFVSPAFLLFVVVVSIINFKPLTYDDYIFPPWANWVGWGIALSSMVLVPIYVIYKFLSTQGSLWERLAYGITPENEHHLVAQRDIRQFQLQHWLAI
Chain of Sodium-dependent serotonin transporter (Rattus norvegicus) (P31652 whole entry): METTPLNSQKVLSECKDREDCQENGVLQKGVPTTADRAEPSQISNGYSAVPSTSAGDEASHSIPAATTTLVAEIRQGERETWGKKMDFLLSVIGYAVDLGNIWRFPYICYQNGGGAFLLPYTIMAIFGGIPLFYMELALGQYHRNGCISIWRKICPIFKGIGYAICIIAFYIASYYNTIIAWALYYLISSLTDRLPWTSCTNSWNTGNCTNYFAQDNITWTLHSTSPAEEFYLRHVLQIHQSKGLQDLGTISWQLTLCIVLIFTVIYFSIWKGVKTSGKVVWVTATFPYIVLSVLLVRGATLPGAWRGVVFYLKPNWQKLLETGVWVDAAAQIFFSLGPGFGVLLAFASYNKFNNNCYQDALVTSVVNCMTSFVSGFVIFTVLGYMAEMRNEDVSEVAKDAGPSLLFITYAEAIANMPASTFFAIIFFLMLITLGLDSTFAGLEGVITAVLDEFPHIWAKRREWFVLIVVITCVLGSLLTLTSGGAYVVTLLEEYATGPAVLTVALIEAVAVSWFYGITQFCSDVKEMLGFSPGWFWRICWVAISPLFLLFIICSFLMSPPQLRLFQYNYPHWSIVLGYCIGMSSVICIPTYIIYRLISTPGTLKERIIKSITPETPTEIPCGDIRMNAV
T1 sequence (P31652 whole entry): as above

## CC(N)Cc1ccc(SC(C)(C)C)cc1 (centres undefined)
[1]; read-out: EC50
  EC50: 1 µM
[1]; read-out: pEC50 (converted)
  EC50: 20.4 µM
[2]; read-out: pEC50 (converted)
  EC50: 7.24 µM
[3]
  inhibition: 100%

## CCC(N)c1ccc(SC)cc1 (centres undefined)
[4]
  Activity: Non-toxic
[5]
  Activity: Non-toxic
[6]
  Activity: 40%
[7]
  EC50: 29.5 µM
[8]
  IC50: > 25000 nM
[9]
  EC50: 33.8 µM
[10]
  EC50: 21 µM
[1]; read-out: pEC50 (converted)
  EC50: 19.5 µM
[11]
  Activity: 40%
[12]
  Activity: 40%
[2]; read-out: pEC50 (converted)
  EC50: 3.16 µM

## CCCCCSc1ccc(C(N)CC)cc1 (centres undefined)
[1]; read-out: pEC50 (converted)
  EC50: > 10000 µM
[2]; read-out: pEC50 (converted)
  EC50: 2690 µM
[13]
  Activity: 65%

## CSc1ccc(CC(C)N)cc1 (centres undefined) [4-METHYLTHIOAMPHETAMINE]
[14]
  IC50: 3070 nM
[15]
  IC50: 2380 nM
[8]
  IC50: 207 nM
[16]
  Activity: Toxic
[1]; read-out: EC50
  EC50: 1 µM
[1]; read-out: pEC50 (converted)
  EC50: 608 µM
[17]
  Activity: Active
[2]; read-out: pEC50 (converted)
  EC50: 18.6 µM
[18]
  Ki: 450 nM
[19]
  IC50: 74 nM
[20]
  Ratio IC50: 2370
[21]
  Ratio IC50: 3070

## CC(N)Cc1ccc(S(C)(=O)=O)cc1 (centres undefined)
[1]; read-out: pEC50 (converted)
  EC50: > 10000 µM
[22]
  Activity: 100%
[2]; read-out: pEC50 (converted)
  EC50: > 10000 µM
[23]
  Activity: 100%

## CCSc1ccc(CC(CC)NC)cc1 (centres undefined)
[24]
  inhibition: 26%
[2]; read-out: EC50
  EC50: > 100 µM

## CC(=O)O[C@H]1C(=O)[C@@]2(C)[C@H]([C@H](OC(=O)c3ccccc3)[C@]3(O)C[C@H](OC(=O)[C@H](O)[C@@H](NC(=O)c4ccccc4)c4ccccc4)C(C)=C1C3(C)C)[C@]1(OC(C)=O)CO[C@@H]1C[C@@H]2O [PACLITAXEL]
[25]
  IC50: 4 ng/mL (≈ 4.68 nM)
[26]
  IC50: 10 nM
[27]
  IC50: 10 nM

## CNC(C)Cc1ccc2c(c1)OCO2 (centres undefined) [MIDOMAFETAMINE]
[14]
  IC50: 1440 nM
[15]
  IC50: 405 nM
[8]
  IC50: 1060 nM
[1]; read-out: pEC50 (converted)
  EC50: > 10000 µM
[2]; read-out: pEC50 (converted)
  EC50: 245 µM
[19]
  IC50: 425 nM

## CC(N)Cc1ccc(Cl)cc1 (centres undefined)
[14]
  IC50: 424 nM
[15]
  IC50: 207 nM
[28]
  IC50: 182 nM

## CC(N)Cc1ccc(Sc2ccccc2)cc1 (centres undefined)
[29]
  Activity: 90%
[4]
  Activity: Non-toxic
[7]
  EC50: 19.6 µM
[30]
  Activity: 90%
[8]
  IC50: 14300 nM
[31]
  viability at 50 µM: 10%
[9]
  EC50: 23.7 µM
[32]
  Activity: 40%
[10]
  EC50: 14.2 µM
[1]; read-out: EC50
  EC50: 1 µM
[1]; read-out: pEC50 (converted)
  EC50: 13.2 µM
[33]
  viability at 50 µM: < 10%
[34]
  Activity: 40%
[35]
  Activity: 90%
[12]
  Activity: 40%
[2]; read-out: pEC50 (converted)
  EC50: 2.75 µM
[36]
  viability at 24 h, 50 µM: 50%
[37]
  Activity: 40%
[38]
  Activity: 40%
[39]
  Activity: 90%
[40]
  viability at 50 µM: 10%
